Results: ChEMBL document CHEMBL2146464, “Structure-activity relationship study of nitrosopyrimidines acting as antifungal agents” (Bioorg Med Chem, 2012)
In brackets after ≈: the same amount, converted by molar mass. Activity calls are given as the source filed them. No cut-off for these calls is given here.

Experiments:
Aspergillus fumigatus = experiment: Antifungal activity against Aspergillus fumigatus ATCC 26934 at 0.98 to 250 ug/mL by NCCLS broth microdilution method; type: functional, organism-based
Method in brief: (§1)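 MIC by broth microdilution per NCCLS M27-A3/M38-A2 in RPMI-1640 buffered to pH 7.0 with MOPS. Twofold dilutions from 250–0.98 µg/mL, final DMSO ≤1%. Inoculum 1–5 × 10³ CFU/mL. Incubated in a moist dark chamber, 30 °C for Aspergillus and 28–30 °C for dermatophytes. Read visually when control growth allowed. Endpoint is the lowest concentration giving total inhibition of visible growth (MIC100).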

[1] = system: Trichophyton mentagrophytes; experiment: Antifungal activity against Trichophyton mentagrophytes ATCC 9972 by NCCLS broth microdilution method; type: functional; details: read-out: MIC100; method in brief: as §1
Trichophyton rubrum [2] = experiment: Antifungal activity against Trichophyton rubrum CCC 110 by NCCLS broth microdilution method; type: functional; details: read-out: MIC100; method in brief: as §1
Candida albicans [3] = experiment: Antifungal activity against Candida albicans ATCC 10231 assessed as growth inhibition at 15.6 ug/mL after 24 hrs by microplate reader analysis; type: functional; details: ATCC 10231, 24 h, read-out: GI
Method in brief: (§2)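 96-well RPMI-1640 wells with compound at final 250–0.98 µg/mL (DMSO ≤1%). Inoculum 100 µL, 1–5 × 10³ CFU/mL, 200 µL final. Each well includes growth (DMSO, no compound) and sterility controls. % inhibition = 100 − (CTW−SCW)/(GCW−SCW) × 100, run in duplicate.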

Cryptococcus neoformans [4] = experiment: Antifungal activity against Cryptococcus neoformans ATCC 32264 assessed as growth inhibition at 125 ug/mL after 48 hrs by microplate reader analysis; type: functional; details: ATCC 32264, 48 h, read-out: GI
Method in brief: (§3)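 Microplate growth-inhibition assay in RPMI-1640, compound at final 250–0.98 µg/mL (DMSO ≤1%). Inoculum 1–5 × 10³ CFU/mL. Sterility and DMSO growth controls included. Percent inhibition is computed from blank-corrected OD relative to the growth control, tested in duplicate.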

Candida albicans [5] = experiment: Antifungal activity against Candida albicans ATCC 10231 assessed as growth inhibition at 7.8 ug/mL after 24 hrs by microplate reader analysis; type: functional; details: ATCC 10231, 24 h, read-out: GI; method in brief: as §2
Aspergillus flavus = experiment: Antifungal activity against Aspergillus flavus ATCC 9170 at 0.98 to 250 ug/mL by NCCLS broth microdilution method; type: functional, organism-based; method in brief: as §1
Cryptococcus neoformans [6] = experiment: Antifungal activity against Cryptococcus neoformans ATCC 32264 after 48 hrs by microplate reader analysis; type: functional; details: ATCC 32264, 48 h; method in brief: as §3
Candida albicans [7] = experiment: Antifungal activity against Candida albicans ATCC 10231 assessed as growth inhibition at 250 ug/mL after 24 hrs by microplate reader analysis; type: functional; details: ATCC 10231, 24 h, read-out: GI; method in brief: as §2
Trichophyton rubrum [8] = experiment: Fungicidal activity against Trichophyton rubrum CCC 110 after 48 hrs by agar plate dilution method; type: functional; details: CCC 110, 48 h
Method in brief: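 Samples from each clear well of the MIC broth microdilution tray were plated onto RPMI-1640 agar buffered with MOPS. That tray had compounds twofold diluted in RPMI (pH 7.0, MOPS) from 250–0.98 µg/mL with inoculum of 1–5 × 10³ CFU/mL, incubated at 28–30 °C for dermatophytes. Plates were incubated at 30 °C and read at 48 h. MFC was taken as the lowest concentration giving total inhibition of visible growth.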

Candida tropicalis [9] = experiment: Antifungal activity against Candida tropicalis assessed as growth inhibition at 7.8 ug/mL by microplate reader analysis; type: functional; details: read-out: GI
Cryptococcus neoformans [10] = experiment: Antifungal activity against Cryptococcus neoformans ATCC 32264 after 48 hrs by NCCLS broth microdilution method; type: functional; details: ATCC 32264, 48 h, read-out: MIC100
Method in brief: (§4)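 Yeast MIC by NCCLS M27-A3 broth microdilution in RPMI-1640 buffered to pH 7.0 with MOPS. Twofold dilutions of 250–0.98 µg/mL, final DMSO ≤1%. Inoculum 1–5 × 10³ CFU/mL. Incubated at 30 °C in a moist dark chamber. Read visually at 48 h. MIC100 is the lowest concentration with no visible growth versus drug-free control.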

Candida tropicalis [11] = experiment: Antifungal activity against Candida tropicalis after 48 hrs by NCCLS broth microdilution method; type: functional; details: read-out: MIC100; method in brief: as §4
Candida tropicalis [12] = experiment: Antifungal activity against Candida tropicalis assessed as growth inhibition at 3.9 ug/mL by microplate reader analysis; type: functional; details: read-out: GI
Candida tropicalis [13] = experiment: Fungicidal activity against Candida tropicalis after 48 hrs by agar plate dilution method; type: functional
Method in brief: (§5)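 MFC: after the microdilution MIC, material from each clear well was plated onto RPMI-1640 agar buffered with MOPS. Plates incubated at 30 °C and read after 48 h. MFC is the lowest concentration giving total inhibition of visible growth.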

Cryptococcus neoformans [14] = experiment: Antifungal activity against Cryptococcus neoformans ATCC 32264 assessed as growth inhibition at 7.8 ug/mL after 48 hrs by microplate reader analysis; type: functional; details: ATCC 32264, 48 h, read-out: GI; method in brief: as §3
Cryptococcus neoformans [15] = experiment: Fungicidal activity against Cryptococcus neoformans ATCC 32264 after 48 hrs by agar plate dilution method; type: functional; details: ATCC 32264, 48 h; method in brief: as §5
Candida tropicalis [16] = experiment: Antifungal activity against Candida tropicalis by microplate reader analysis; type: functional
Candida albicans [17] = experiment: Fungicidal activity against Candida albicans ATCC 10231 after 48 hrs by agar plate dilution method; type: functional; details: ATCC 10231, 48 h; method in brief: as §5
Cryptococcus neoformans [18] = experiment: Antifungal activity against Cryptococcus neoformans ATCC 32264 assessed as growth inhibition at 3.9 ug/mL after 48 hrs by microplate reader analysis; type: functional; details: ATCC 32264, 48 h, read-out: GI; method in brief: as §3
Candida tropicalis [19] = experiment: Antifungal activity against Candida tropicalis assessed as growth inhibition at 31.25 ug/mL by microplate reader analysis; type: functional; details: read-out: GI

## COc1nc(N)c(N=O)c(OCc2ccccc2)n1
Aspergillus fumigatus
  Activity: inactive
[1]
  MIC: 125 µg/mL (≈ 480 µM)
Trichophyton rubrum [2]
  MIC: 125 µg/mL (≈ 480 µM)
Candida albicans [3]
  inhibition of growth at 15.6 µg/mL: 99.6%
Cryptococcus neoformans [4]
  inhibition of growth at 125 µg/mL: 100%
Candida albicans [5]
  inhibition of growth at 7.8 µg/mL: 56.9%
Aspergillus flavus
  Activity: inactive
Cryptococcus neoformans [6]
  MIC50: 3.9 µg/mL (≈ 15 µM)
Candida albicans [7]
  inhibition of growth at 250 µg/mL: 100%
Trichophyton rubrum [8]
  MFC: 125 µg/mL (≈ 480 µM)
Candida tropicalis [9]
  inhibition of growth at 7.8 µg/mL: 56.7%
Cryptococcus neoformans [10]
  MIC: 62.5 µg/mL (≈ 240 µM)
Candida tropicalis [11]
  MIC: 31.2 µg/mL (≈ 120 µM)
Candida tropicalis [12]
  inhibition of growth at 3.9 µg/mL: 19.7%
Candida tropicalis [13]
  MFC: 62.5 µg/mL (≈ 240 µM)
Cryptococcus neoformans [14]
  inhibition of growth at 7.8 µg/mL: 78.1%
Cryptococcus neoformans [15]
  MFC: 125 µg/mL (≈ 480 µM)
Candida tropicalis [16]
  MIC50: 7.8 µg/mL (≈ 30 µM)
Candida albicans [17]
  MFC: 62.5 µg/mL (≈ 240 µM)
Cryptococcus neoformans [18]
  inhibition of growth at 3.9 µg/mL: 49.2%
Candida tropicalis [19]
  inhibition of growth at 31.25 µg/mL: 100%
